{
  "source": "ChEMBL document CHEMBL1128303",
  "about": "“Novel non-nucleoside inhibitors of HIV-1 reverse transcriptase. 3. Dipyrido[2,3-b:2',3'-e]diazepinones” (J Med Chem, 1995)",
  "data": [
    {"molecular_target": "Human immunodeficiency virus type 1 reverse transcriptase (Human immunodeficiency virus 1, UniProt Q72547)", "test": "In vitro for inhibition of HIV-1 reverse transcriptase.", "units": {"IC50": "nM"}, "values": [
      {"smiles": "CCN1c2cccnc2N(C)C(=O)c2cccnc21", "IC50": 1300},
      {"smiles": "CCN1c2nc(C)ccc2C(=O)N(C)c2cccnc21", "IC50": 1000},
      {"smiles": "CN1C(=O)c2cccnc2N(C2CC2)c2ccc(Cl)nc21", "IC50": 1000},
      {"smiles": "CN1C(=O)c2cccnc2N(C2CC2)c2ncc(Cl)cc21", "IC50": 290},
      {"smiles": "CN1C(=O)c2cccnc2N(C2CC2)c2nc(Cl)ccc21", "IC50": 90},
      {"smiles": "CCN1c2ncc(N)cc2C(=O)N(C)c2cccnc21", "IC50": 130},
      {"smiles": "CCN1c2cc(Br)cnc2N(C)C(=O)c2cccnc21", "IC50": 550},
      {"smiles": "CN1C(=O)c2cccnc2N(C2CC2)c2cc(Cl)cnc21", "IC50": 760},
      {"smiles": "CCN1c2ncc(Br)cc2C(=O)N(C)c2cccnc21", "IC50": 1300},
      {"smiles": "CCN1c2cc(C)c(C)nc2N(C)C(=O)c2cc(N)cnc21", "IC50": 150},
      {"smiles": "CCN1c2cc(C)c(C)nc2N(C)C(=O)c2cccnc21", "IC50": 190},
      {"smiles": "CCN1c2cccnc2N(C)C(=O)c2cc(N)cnc21", "IC50": 280},
      {"smiles": "CCN1c2ncccc2C(=O)N(C)c2ccc(-c3cccc(N)c3)nc21", "IC50": 70},
      {"smiles": "CCN1c2ccc(C)nc2N(C)C(=O)c2cccnc21", "IC50": 1760}
    ]},
    {"molecular_target": "Human immunodeficiency virus type 1 reverse transcriptase (Human immunodeficiency virus 1) (UniProt Q72547)", "test": "In vitro for inhibition of HIV-1 reverse transcriptase at 1 uM", "summary_of_the_method": "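Compounds were first screened as percent enzyme inhibition at a single 1 μM concentration. IC50 was not determined for compounds giving under 35% inhibition at 1 μM.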", "units": {"inhibition": "%"}, "values": [
      {"smiles": "CCN1c2ccc([N+](=O)[O-])nc2N(C)C(=O)c2cccnc21", "inhibition": "< 35"},
      {"smiles": "CCN1c2cccnc2N(C)C(=O)c2ccc(C)nc21", "inhibition": "< 35"},
      {"smiles": "CCN1c2ncccc2C(=O)N(C)c2nccc(C)c21", "inhibition": "< 35"},
      {"smiles": "CCN1c2cc(Br)c(Br)nc2N(C)C(=O)c2cccnc21", "inhibition": "< 35"},
      {"smiles": "CCN1c2ncccc2C(=O)N(C)c2cc([N+](=O)[O-])cnc21", "inhibition": "< 35"},
      {"smiles": "CCN1c2cc(-c3cccc(N)c3)cnc2N(C)C(=O)c2cccnc21", "inhibition": "< 35"},
      {"smiles": "CCN1c2cccnc2N(C)C(=O)c2cc(Br)cnc21", "inhibition": "< 35"}
    ]}
  ]
}
